Measured values collected from several papers.
Lines come from different studies, so protocols differ.
Target: Discoidin domain-containing receptor 2 (DDR2, Homo sapiens, UniProt Q16832)
One construct used (Q16832 1-855): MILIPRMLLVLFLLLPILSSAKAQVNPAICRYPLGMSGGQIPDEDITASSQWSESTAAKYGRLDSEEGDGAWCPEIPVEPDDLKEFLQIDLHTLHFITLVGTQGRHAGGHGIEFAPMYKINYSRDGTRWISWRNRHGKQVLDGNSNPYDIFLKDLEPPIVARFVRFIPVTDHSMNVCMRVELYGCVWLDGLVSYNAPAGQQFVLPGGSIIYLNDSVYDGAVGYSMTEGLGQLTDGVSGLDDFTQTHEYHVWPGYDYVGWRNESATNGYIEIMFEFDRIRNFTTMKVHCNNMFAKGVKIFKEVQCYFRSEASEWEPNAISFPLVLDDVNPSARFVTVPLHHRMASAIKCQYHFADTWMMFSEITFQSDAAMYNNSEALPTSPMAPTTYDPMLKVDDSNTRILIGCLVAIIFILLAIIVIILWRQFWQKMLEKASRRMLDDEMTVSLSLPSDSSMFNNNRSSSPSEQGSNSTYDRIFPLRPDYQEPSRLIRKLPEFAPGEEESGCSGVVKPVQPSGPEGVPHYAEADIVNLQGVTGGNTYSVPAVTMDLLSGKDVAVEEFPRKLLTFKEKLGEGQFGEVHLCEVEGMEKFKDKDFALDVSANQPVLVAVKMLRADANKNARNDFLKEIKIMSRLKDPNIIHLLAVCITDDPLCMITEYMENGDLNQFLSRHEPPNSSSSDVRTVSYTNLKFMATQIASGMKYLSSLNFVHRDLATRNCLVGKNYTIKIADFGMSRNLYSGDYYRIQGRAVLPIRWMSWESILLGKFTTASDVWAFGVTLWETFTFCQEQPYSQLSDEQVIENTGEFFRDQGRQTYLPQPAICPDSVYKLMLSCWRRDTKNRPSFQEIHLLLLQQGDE

CC(=O)C1=C(C)N(c2cccc(C(F)(F)F)c2)C(=O)N[C@@H]1c1ccc(C#N)nc1
remaining binding (cell-free assay; competition with immobilised ligand; 1 µM): 87.6%

C=CC(=O)N1CCC(C(=O)NCC(=O)N2CCN(c3nc(-c4cnc(N)nc4C(F)F)nc(N4CCOCC4)n3)CC2)CC1
remaining binding (binding; competition with immobilised ligand; 1 µM): 83%

O=C(NCCCN1CCOCC1)c1ccc(Nc2ncc(Cl)c(-c3ccc(Cl)s3)n2)cc1
remaining binding (binding; competition with immobilised ligand; 1 µM): 61%

O=C(N[C@H]1CCCCC/C=C\C2C[C@@]2(C(=O)O)NC(=O)[C@@H]2C[C@@H](Oc3ccncc3)CN2C1=O)OC1CCCC1 (some centres unmarked)
remaining binding (cell-free assay; competition with immobilised ligand; 1 µM): 100%

CN(CCCC(F)(F)F)c1nccc(-c2cnn3ncccc23)n1
remaining binding (binding; 1 µM): 96%

O=C(c1ccc(Nc2nccc(-c3cc4ccccc4s3)n2)cc1)N1CCC(N2CCCC2)CC1
remaining binding (binding; competition with immobilised ligand; 1 µM): 20%

O=C(Nc1cccnn1)N1CCC(=Cc2cccc(Oc3ccc(C(F)(F)F)cn3)c2)CC1
remaining binding (cell-free assay; competition with immobilised ligand; 1 µM): 100%

COc1ccnn2ncc(-c3ccnc(N(C)C)n3)c12
remaining binding (binding; 1 µM): 67%

CC(C)CC(=O)N1CCc2nc(-c3ccc(Br)cc3)nc(N(C)Cc3ccccc3)c2C1
remaining binding (cell-free assay; competition with immobilised ligand; 0.1 µM): 97%

Cc1cnn2ncc(-c3ccnc(N(C)C)n3)c2c1
remaining binding (binding; 1 µM): 69%

Nc1cnc(N2CCc3cc(S(=O)(=O)Nc4c(F)cc(Cl)cc4F)cc(N4CCCC4=O)c32)nc1
remaining binding (cell-free assay; competition with immobilised ligand; 1 µM): 100%

c1cnn2ncc(-c3ccnc(N4CCC45COC5)n3)c2c1
remaining binding (binding; 1 µM): 83%

COc1ncc2cc3ccccc3nc2c1C#N
remaining binding (cell-free assay; competition with immobilised ligand; 5 µM): 94%

C[C@@H]1CCN(c2nccc(-c3cnn4ncccc34)n2)C1
remaining binding (binding; 1 µM): 66%

Cn1nc(C(F)(F)F)cc1-c1cnc(N2CCc3cc(S(=O)(=O)Nc4c(F)cc(Cl)cc4F)cc(N4CCCC4=O)c32)nc1
remaining binding (cell-free assay; competition with immobilised ligand; 1 µM): 80%

Cc1cnc(Nc2ccc(C(=O)N3CCC(N4CCCC4)CC3)cc2)nc1-c1cc2ccccc2s1
remaining binding (binding; competition with immobilised ligand; 1 µM): 8%

O=C(Nc1c[nH]nc1C(=O)NC1CCNCC1)c1cc(F)cc(F)c1
remaining binding (binding; competition with immobilised ligand; 1 µM): 94%

CN(C)c1nccc(-c2cnc3ncccn23)n1
remaining binding (binding; 1 µM): 84%

COc1cnc(Nc2cccc(S(N)(=O)=O)c2)nc1N1CCN(c2ccccc2)C(=O)C1
remaining binding (binding; competition with immobilised ligand; 1 µM): 100%

Nc1ncc2c(n1)-c1c([nH]c3ccc(C#CC4CC4)cc13)CCCC2
remaining binding (binding; competition with immobilised ligand; 1 µM): 80%
